Legend:
[1] = Stability of talazoparib in mouse plasma QC samples; type: physicochemical; conditions: for Bench-top stability, mean deviation: ambient temperature (25 °C) for 6 h; for Bench-top stability, mean deviation / Auto-sampler stability, mean deviation / Re-injection stability, mean deviation: N=3; for Auto-sampler stability, mean deviation: auto-sampler at 4 °C for 24 h; for Re-injection stability, mean deviation: reanalyzed after 24 h in auto-sampler at 4 °C
Method in brief: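 Spiked mouse plasma QC at low (1.5 ng/mL) and high (80 ng/mL) levels. Conditions: bench-top at ambient temperature 6 h; extracts held in autosampler at 4 °C 24 h; processed samples re-injected after 24 h at 4 °C; three cycles of −80 °C storage for 12 h with room-temperature thaw. Quantified by UHPLC-MS/MS with isotope-labelled IS; acceptable within 85–115% of nominal.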

[2] = Influence of novobiocin pretreatment on talazoparib pharmacokinetics in mice; type: in vivo; conditions: female, FVB, mouse, plasma, po, 0.5 mg/kg, mean (±SEM), N=5; for AUC: 0-4 h
Method in brief: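 Female mice aged 12–20 weeks (wild-type FVB or ABCB1A/ABCB1B/ABCG2-null), fasted 2 h. Pretreatment (50 mg/kg in 5% dextrose) or vehicle given by oral gavage 30 min before test compound (0.1 mg/mL in 10% dimethylacetamide/5% Solutol HS/85% PBS). Blood sampled 5 min–4 h. Plasma assayed by UHPLC-MS/MS with isotope-labelled internal standard. Cmax read from the curve; AUC0–4h by log-linear trapezoidal rule.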

[3] = test system: MDCKII cells overexpressing ABCG2; conditions: cited from earlier work
ABCG2 = conditions: mice with a deficiency of only ABCG2; cited from earlier work
[4] = Pharmacokinetics of oral talazoparib in wild-type and ABCB1/ABCG2; type: in vivo, mouse; conditions: talazoparib 0.5 mg/kg p.o.; for Cmax: female, FVB, mouse, plasma, po, 0.5 mg/kg, mean (±SEM)
Method in brief: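 Adult female FVB wild-type or Abcb1a/Abcb1b/Abcg2-deficient mice (12–20 weeks, 4–5 per group) given test compound 0.5 mg/kg by oral gavage; dosing solution 0.1 mg/mL in 10% dimethylacetamide/5% Solutol HS/85% PBS. Blood at 5, 15, 30 min and 1, 2, 4 h, submandibular then retro-orbital (isoflurane), terminal cardiac. Plasma methanol-precipitated, UHPLC-MS/MS with isotope-labelled IS; Cmax visual, AUC(0–4 h) log-linear trapezoidal.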

[5] = clinical studies, oral; cited from earlier work
[6] = ABCB1/ABCG2(−/−) mice, novobiocin 50 mg/kg p.o. 30 min before talazoparib 0.5 mg/kg p.o.
[7] = wild-type mice, novobiocin 50 mg/kg p.o. 30 min before talazoparib 0.5 mg/kg p.o.

time stable in mouse plasma samples at room temperature ([1]; bench-top, room temperature, mouse plasma): at least 6 h
auto-sampler and reinjection stability time ([1]; extracted samples at 4 °C in auto-sampler): at least 24 h
stability after repeated freeze and thaw cycles ([1]; mouse plasma samples, three freeze-thaw cycles): remained stable
Bench-top stability, mean deviation ([1]; nominal 1.5 ng/mL, mouse plasma): 2.15%
Auto-sampler stability, mean deviation ([1]; nominal 1.5 ng/mL): −4.34%
Re-injection stability, mean deviation ([1]; nominal 1.5 ng/mL): 0.64%
Bench-top stability, mean deviation ([1]; nominal 80 ng/mL, mouse plasma): −8.09%
Auto-sampler stability, mean deviation ([1]; nominal 80 ng/mL): −5.14%
Re-injection stability, mean deviation ([1]; nominal 80 ng/mL): 0.62%
AUC [2, 6]: 890 ng·h/mL
AUC [2, 7]: 615 ng·h/mL
Cmax ([2]; ABCB1/ABCG2(−/−) mice, co-treatment none (vehicle), talazoparib 0.5 mg/kg p.o.): 352 ng/mL
Cmax [2, 6]: 449 ng/mL
Cmax ([2]; wild-type mice, co-treatment none (vehicle), talazoparib 0.5 mg/kg p.o.): 472 ng/mL
Cmax [2, 7]: 414 ng/mL
increase in AUC with deficiency of ABCB1 and ABCG2 ([4]; ABCB1/ABCG2(−/−) vs wild-type mice): ~1.3 fold
Cmax ([4]; ABCB1/ABCG2(−/−) mice, N=4): 350 ng/mL
Cmax ([4]; wild-type FVB mice, N=5): 360 ng/mL
SMILES: Cn1ncnc1[C@H]1c2n[nH]c(=O)c3cc(F)cc(c23)N[C@@H]1c1ccc(F)cc1 [Talazoparib]
levels of talazoparib in cells [3]: unaltered
levels of talazoparib in plasma (ABCG2): unaltered
terminal half-life [5]: ~50 h
